{"data": "Measured values of several laboratories", "sample": "plasma"}
{"Structure (SMILES)": "C[C@@H](Nc1cc(F)cc(F)c1)c1cc(C(=O)N(C)C)cc2c(=O)cc(N3CCOCC3)oc12", "test system": "human", "setting": "oral, 240 mg, single dose, patients", "half-life [h]": 6.23}
{"Structure (SMILES)": "CCNCCCNC/C=C\\CNCCCNCC", "test system": "human", "setting": "intravenous, 200 mg, patients, infusion", "half-life [h]": 0.14}
{"Structure (SMILES)": "COc1cc(C(=O)NC2CCN(C)CC2)c(F)cc1Nc1ncc(C(F)(F)F)c(Oc2cccc3c2C(=O)N(C)C3)n1", "test system": "human", "setting": "oral, 100 mg, multiple doses, once daily, patients", "half-life [h]": 18.9}
{"Structure (SMILES)": "c1cnc2ccc(Nc3nc(NC4CC4)c4nc[nH]c4n3)cc2c1", "test system": "human", "setting": "oral, 800 mg/m², patients", "half-life [h]": 6}
{"Structure (SMILES)": "COCCOc1cnc2ccn([C@H](C)c3nnc4c(F)cc(-c5cnn(C)c5)cn34)c(=O)c2c1", "test system": "human", "setting": "oral, 100 mg, multiple doses, once daily, patients", "half-life [h]": 9.1}
{"Structure (SMILES)": "CC(C)(O)c1ccccc1-c1ccc2[nH]c(/C=C/c3ccc(C(F)(F)F)cc3)nc2c1", "test system": "male human", "setting": "oral, 120 mg, single dose, fasted, healthy volunteers", "half-life [h]": 63}
{"Structure (SMILES)": "Cn1cc(-c2ccc(S(=O)(=O)[C@@H]3C[C@@H](C(=O)NC4(C#N)CC4)N(C(=O)C4(C(F)(F)F)CC4)C3)c(C(F)(F)F)c2)cn1", "test system": "human", "setting": "oral, 300 mg, single dose, fasted, healthy volunteers", "half-life [h]": 16}
{"Structure (SMILES)": "CC(C)(Sc1ccncc1-c1ccc(C#N)c2ccccc12)C(=O)O", "test system": "male human", "setting": "oral, 20 mg, single dose, fasted, healthy volunteers", "half-life [h]": 10.9}
{"Structure (SMILES)": "COc1ccc([C@@H]2CN(C(=O)[C@@H](O)CO)C[C@@]2(C)[C@@H](C)O)cc1OC1CN(c2ccc(C)cn2)C1", "test system": "human", "setting": "oral, 40 mg, single dose, healthy volunteers", "half-life [h]": 12.1}
{"Structure (SMILES)": "NS(=O)(=O)NCCNc1nonc1C(=NO)Nc1ccc(F)c(Br)c1", "test system": "human", "setting": "oral, 100 mg, multiple doses, twice daily, steady state, patients", "half-life [h]": 3.3}
{"Structure (SMILES)": "O=C(Nc1c(Cl)cncc1Cl)c1ccc(OC(F)F)c(OCC2CC2)c1", "test system": "human", "setting": "oral, 0.25 mg, single dose", "half-life [h]": 20.9}
{"Structure (SMILES)": "CO[C@@H]1[C@H](OC(=O)N2CC(CCN3CCOCC3)C2)CC[C@]2(CO2)[C@H]1[C@@]1(C)O[C@@H]1CC=C(C)C", "test system": "human", "setting": "subcutaneous, 0.6 mg, single dose, healthy volunteers", "half-life [h]": 0.56}
{"Structure (SMILES)": "CC(C)n1cc(C#N)c2cc(-n3cc(C(=O)O)cn3)ccc21", "test system": "human", "setting": "oral, 200 mg, single dose, fasted, healthy volunteers", "half-life [h]": 13.3}
{"Structure (SMILES)": "CO[C@H]1CC[C@H](N2C(=O)CNc3ncc(-c4ccc(C(C)(C)O)nc4)nc32)CC1", "test system": "human", "setting": "oral, 60 mg, patients", "half-life [h]": 5.64}
{"Structure (SMILES)": "C#C[C@]1(COP(=O)(O)OP(=O)(O)OP(=O)(O)O)O[C@@H](n2cnc3c(N)nc(F)nc32)C[C@@H]1O", "test system": "human", "setting": "oral, 400 mg, single dose", "half-life [h]": 143}
